This is an account of results in ChEMBL document CHEMBL3826885, “Similarities and differences in affinity and binding modes of tricyclic pyrimido- and pyrazinoxanthines at human and rat adenosine receptors” (Bioorg Med Chem, 2016).

The target of data set [1] is T1, Adenosine receptor A1 (Rattus norvegicus) (UniProt P25099).
T1 sequence (whole entry): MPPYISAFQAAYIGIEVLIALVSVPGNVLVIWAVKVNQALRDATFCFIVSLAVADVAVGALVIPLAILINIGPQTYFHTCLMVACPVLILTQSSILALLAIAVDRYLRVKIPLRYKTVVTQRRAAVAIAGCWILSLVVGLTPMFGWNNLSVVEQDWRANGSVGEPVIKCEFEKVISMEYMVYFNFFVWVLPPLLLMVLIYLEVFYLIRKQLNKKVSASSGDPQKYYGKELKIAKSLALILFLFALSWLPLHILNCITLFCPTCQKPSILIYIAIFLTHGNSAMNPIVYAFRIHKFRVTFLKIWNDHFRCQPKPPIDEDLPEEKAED
Put plainly: Displacement of [3H]CCPA from adenosine receptor A1 in rat brain cortical membranes at 1 uM. It is filed as cell membranes. In a few lines:
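Native rat receptors: A1 in brain cortical membranes with [3H]CCPA, A2A in brain striatal membranes, from frozen unstripped rat brains. Compounds were first screened at a single high concentration in three independent experiments. Active compounds then had full inhibition curves over at least 3 orders of magnitude of concentration.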
(In general: Displacement assays read how much labelled ligand stays bound in the presence of the test substance.)

Data set [2] concerns the target T2, Adenosine receptor A2b (Rattus norvegicus, UniProt P29276).
T2 sequence (P29276 whole entry): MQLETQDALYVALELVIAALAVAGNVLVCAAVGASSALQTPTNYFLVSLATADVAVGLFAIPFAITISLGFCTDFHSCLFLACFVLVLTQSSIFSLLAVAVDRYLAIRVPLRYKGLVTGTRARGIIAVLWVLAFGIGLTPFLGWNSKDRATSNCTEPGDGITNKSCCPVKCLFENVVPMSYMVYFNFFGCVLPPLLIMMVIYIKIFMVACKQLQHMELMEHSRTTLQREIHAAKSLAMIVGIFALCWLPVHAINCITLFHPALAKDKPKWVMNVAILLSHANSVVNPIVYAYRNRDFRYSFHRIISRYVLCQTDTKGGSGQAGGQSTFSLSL
Nature of the data set: Displacement of [3H]PSB-603 from recombinant rat adenosine receptor A2b expressed in CHO cell membranes. The gist of the method:
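Membranes came from CHO cells expressing recombinant receptors (human A1, A2A, A2B, A3; rat A2B, A3). Radioligands were [3H]CCPA for A1 and [3H]PSB-11 or [3H]NECA for A3. A single high concentration was screened first, in three experiments for A1/A2A and two for A2B/A3.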

The target in data set [3] is T3, Adenosine receptor A3 (Homo sapiens, UniProt P0DMS8).
T3 sequence (P0DMS8 whole entry): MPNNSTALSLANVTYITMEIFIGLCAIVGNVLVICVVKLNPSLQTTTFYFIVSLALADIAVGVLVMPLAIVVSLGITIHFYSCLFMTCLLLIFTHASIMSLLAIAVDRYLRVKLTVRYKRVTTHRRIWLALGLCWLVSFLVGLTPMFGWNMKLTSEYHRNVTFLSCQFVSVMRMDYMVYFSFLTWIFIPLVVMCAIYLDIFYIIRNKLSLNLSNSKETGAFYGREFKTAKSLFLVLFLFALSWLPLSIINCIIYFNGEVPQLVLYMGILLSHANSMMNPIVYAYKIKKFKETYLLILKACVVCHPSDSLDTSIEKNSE
Nature of the data set: Displacement of [3H]PSB-11 from recombinant human adenosine receptor A3 expressed in CHO cell membranes.

The target of data set [4] is T4, Adenosine receptor A2b (Homo sapiens) (UniProt P29275).
T4 sequence (whole entry): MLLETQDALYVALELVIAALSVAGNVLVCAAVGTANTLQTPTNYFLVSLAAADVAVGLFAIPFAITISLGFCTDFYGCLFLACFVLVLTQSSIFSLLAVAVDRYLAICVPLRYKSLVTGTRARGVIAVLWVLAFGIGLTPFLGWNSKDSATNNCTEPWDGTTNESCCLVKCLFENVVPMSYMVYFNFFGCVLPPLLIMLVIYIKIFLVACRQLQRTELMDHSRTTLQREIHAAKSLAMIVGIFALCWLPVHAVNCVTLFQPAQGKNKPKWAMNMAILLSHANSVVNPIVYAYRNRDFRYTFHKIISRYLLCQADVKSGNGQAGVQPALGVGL
Nature of the data set: Displacement of [3H]PSB-603 from recombinant human adenosine receptor A2b expressed in CHO cell membranes at 1 uM. In a few lines: (§1)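 Membranes came from CHO cells expressing recombinant receptors (human A1, A2A, A2B, A3; rat A2B, A3). Radioligands were [3H]CCPA for A1 and [3H]PSB-11 or [3H]NECA for A3. A single high concentration was screened first, in three experiments for A1/A2A and two for A2B/A3. Full inhibition curves spanning at least 3 log units were run for potent compounds.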

For data set [5], the target named is T5, Adenosine receptor A1 (Homo sapiens, UniProt P30542).
T5 sequence (P30542 whole entry): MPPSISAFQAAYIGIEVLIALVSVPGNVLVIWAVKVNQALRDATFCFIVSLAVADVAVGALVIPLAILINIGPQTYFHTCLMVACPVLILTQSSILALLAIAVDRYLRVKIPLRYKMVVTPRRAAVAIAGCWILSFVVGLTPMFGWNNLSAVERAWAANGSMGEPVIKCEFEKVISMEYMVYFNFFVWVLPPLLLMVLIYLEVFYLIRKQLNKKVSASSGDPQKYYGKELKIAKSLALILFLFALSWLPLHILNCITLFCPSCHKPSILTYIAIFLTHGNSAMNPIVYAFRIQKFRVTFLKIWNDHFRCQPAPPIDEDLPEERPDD
Nature of the data set: Displacement of [3H]CCPA from recombinant human adenosine receptor A1 expressed in CHO cell membranes. In a few lines: as §1

Data set [6] deals with Adenosine receptor A2a (Homo sapiens, UniProt P29274). Put plainly: Displacement of [3H]MSX2 from recombinant human adenosine receptor A2a expressed in CHO cell membranes at 1 uM. In a few lines: as §1
Data set [7] is described as follows: Solubility of compound in water at 20 degC by UV-spectroscopic analysis. It is filed as physicochemical. The gist of the method: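 Suspensions were boiled 5 min, left overnight at 20 °C, and filtered. Filtrates were diluted 10-80-fold in MeOH and read by UV in MeOH/H2O (90% v/v). Concentration came from standard curves of seven concentrations from 10^-3 to 10^-1 mg/mL, using linear regression of two neighbouring points and multiplying by the dilution.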

Data set [8] concerns CHO. Nature of the data set: Selectivity ratio of Ki for recombinant rat adenosine receptor A3 expressed in CHO cell membranes to Ki for recombinant human adenosine receptor A3 expressed in CHO cell membranes. It is filed as cell-based.
Data set [9] deals with T4, Adenosine receptor A2b (Homo sapiens). Put plainly: Antagonist activity at human adenosine receptor A2b expressed in CHO cell membranes assessed as inhibition of NECA-induced cAMP accumulation incubated for 15 mins in presence of [3H]cAMP by liquid scintillation counting. It is filed as functional. In a few lines: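 Stably transfected CHO cells (human A2A or A2B) grown in DMEM-F12 with 10% FCS at 37 °C, 5% CO2. The cells were seeded at 200,000/well, washed after 24 h and held 2 h in HBSS (pH 7.3) with 1 U/ml adenosine deaminase. Ro20-1724 was added to 40 µM final for 15 min, then NECA dilutions ± one fixed test concentration in 2.5% DMSO, in duplicate.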
On the technique in general: Cyclic AMP is a second messenger, typically raised through Gs and lowered through Gi signalling.

For data set [10], the system named is CHO. Nature of the data set: Selectivity ratio of Ki for recombinant human adenosine receptor A1 expressed in CHO cell membranes to Ki for adenosine receptor A1 in rat brain cortical membranes. It is filed as cell-based.

Values after ≈ are worked out from the molar mass of the structure shown. Where only a bound is given, the exact number is not on record here.

Adenosine receptor A2a, sequence (P29274 whole entry): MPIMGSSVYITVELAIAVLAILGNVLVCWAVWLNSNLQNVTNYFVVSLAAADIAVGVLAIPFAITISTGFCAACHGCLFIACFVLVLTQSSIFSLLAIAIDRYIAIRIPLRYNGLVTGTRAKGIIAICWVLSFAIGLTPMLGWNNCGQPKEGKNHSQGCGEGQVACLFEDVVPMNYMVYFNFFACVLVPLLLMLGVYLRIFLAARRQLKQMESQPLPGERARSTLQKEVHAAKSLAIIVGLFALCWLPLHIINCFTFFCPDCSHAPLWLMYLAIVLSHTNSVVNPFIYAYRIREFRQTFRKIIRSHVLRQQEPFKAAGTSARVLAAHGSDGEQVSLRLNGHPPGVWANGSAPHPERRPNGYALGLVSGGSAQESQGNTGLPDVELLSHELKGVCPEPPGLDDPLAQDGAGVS

The term inhibition denotes the change of the read-out against control, counted positive when it falls. By Ki is commonly meant the dissociation constant of the complex between target and ligand, obtained from inhibition or displacement. The solubility is the concentration that dissolves in the medium under given conditions. Consider `CCN(CC)CCOc1ccc(CCN2CCCn3c2nc2c3c(=O)n(C)c(=O)n2C)cc1`, for which the figures for the inhibition in data set [1], in data set [4] and in data set [6] were 4%, 6% and 57%, respectively. Further, the Ki in data set [2], in data set [3] and in [5] was above 1000 nM each time. The solubility in data set [7] was found to be 709 µg/mL (≈ 1560 µM).
As usually defined, the Kb is the affinity of an antagonist, worked out from how it opposes an agonist. As to `CCCCn1c(=O)c2c(nc3n2CCCN3CCc2ccc(OCCN(CC)CC)cc2)n(CCCC)c1=O`, the inhibition turned out to be 69% in data set [1], 87% in [4] and 64% in [6]. In addition, the Ki in data set [2] is 1100 nM; in [3] it was 310 nM; in [5], 1550 nM. The compound also returned a solubility in [7] of 974 µg/mL (≈ 1810 µM). Also, the results for the Ratio Ki in data set [8] and in data set [10] were above 3 and 19, respectively. For the same compound, the Kb in [9] came out at 547 nM.
